Data: ChEMBL document CHEMBL3871279, “Bioactive Formylated Flavonoids from Eugenia rigida: Isolation, Synthesis, and X-ray Crystallography” (J Nat Prod, 2016)
≈ marks a conversion by molar mass, not a printed value. Where “and” joins values, the source holds several entries; their conditions need not be identical. Equal entries are not always repeated.

Key:
Candida albicans [1] = assay: Antimicrobial activity against Candida albicans ATCC 90028 after 46 to 50 hrs by broth microdilution method; assay type: functional
In short: (§1)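 Modified CLSI broth microdilution. Samples serially diluted in 20% DMSO–saline and plated in duplicate. Inocula set by correcting OD630 of suspensions in incubation broth to final target inocula. Amphotericin B drug control. Plates read before and after incubation at 530 nm, or at 544ex/590em for A. fumigatus. IC50 is the concentration giving 50% growth relative to controls. MIC is the lowest concentration allowing no growth.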

Nakaseomyces glabratus [2] = assay: Antimicrobial activity against Candida glabrata ATCC 90030 after 46 to 50 hrs by broth microdilution method; assay type: functional; in short: as §1
Nakaseomyces glabratus [3] = assay: Fungicidal activity against Candida glabrata ATCC 90030 after 46 to 50 hrs by broth microdilution method; assay type: functional
In short: (§2)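 Fungicidal end point from the broth microdilution plates (20% DMSO–saline serial dilutions, duplicate wells, OD630-corrected inocula, amphotericin B control). 5 μL from each clear well transferred to agar and incubated. MFC is the lowest test concentration allowing no growth on agar.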

Pichia kudriavzevii [4] = assay: Antimicrobial activity against Candida krusei ATCC 6258 after 46 to 50 hrs by broth microdilution method; assay type: functional; in short: as §1
Cryptococcus neoformans [5] = assay: Antimicrobial activity against Cryptococcus neoformans ATCC 90113 after 70 to 74 hrs by broth microdilution method; assay type: functional; in short: as §1
Cryptococcus neoformans [6] = assay: Fungicidal activity against Cryptococcus neoformans ATCC 90113 after 70 to 74 hrs by broth microdilution method; assay type: functional; in short: as §2
[7] = Cytotoxicity against human SK-MEL cells assessed as reduction in cell viability after 48 hrs by neutral red dye-based assay; assay type: functional
In short: (§3)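 Cell lines from ATCC, seeded at 25 000 cells/well and incubated 24 h. Samples added at several concentrations, then 48 h further incubation. Viability read by modified Neutral Red uptake. IC50 taken from dose–response curves of percent decrease in viability against concentration. Doxorubicin positive control, DMSO vehicle control.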

[8] = Cytotoxicity against human KB cells assessed as reduction in cell viability after 48 hrs by neutral red dye-based assay; assay type: functional; in short: as §3
[9] = Cytotoxicity against human BT549 cells assessed as reduction in cell viability after 48 hrs by neutral red dye-based assay; assay type: functional; conditions: BT-549, 48 h; in short: as §3
[10] = Cytotoxicity against human SKOV3 cells assessed as reduction in cell viability after 48 hrs by neutral red dye-based assay; assay type: functional; conditions: SK-OV-3, 48 h; in short: as §3
[11] = Cytotoxicity against human HeLa cells assessed as reduction in cell viability after 48 hrs by neutral red dye-based assay; assay type: functional; in short: as §3
[12] = Cytotoxicity against African green monkey Vero cells assessed as reduction in cell viability after 48 hrs by neutral red dye-based assay; assay type: toxicity; conditions: African green monkey (Chlorocebus sabaeus); in short: as §3
[13] = Cytotoxicity against pig LLC-PK1 cells assessed as reduction in cell viability after 48 hrs by neutral red dye-based assay; assay type: toxicity; conditions: pig (Sus scrofa); in short: as §3
Candida albicans [14] = assay: Fungicidal activity against Candida albicans ATCC 90028 after 46 to 50 hrs by broth microdilution method; assay type: functional; in short: as §2
Pichia kudriavzevii [15] = assay: Fungicidal activity against Candida krusei ATCC 6258 after 46 to 50 hrs by broth microdilution method; assay type: functional; in short: as §2
Aspergillus fumigatus [16] = assay: Antimicrobial activity against Aspergillus fumigatus ATCC 204305 after 46 to 50 hrs by broth microdilution method; assay type: functional; in short: as §1
Aspergillus fumigatus [17] = assay: Fungicidal activity against Aspergillus fumigatus ATCC 204305 after 46 to 50 hrs by broth microdilution method; assay type: functional; in short: as §2
Staphylococcus aureus [18] = assay: Antimicrobial activity against methicillin-resistant Staphylococcus aureus ATCC 33591 by broth microdilution method; assay type: functional
Staphylococcus aureus [19] = assay: microbe, parasite or virus in culture; conditions: ATCC 29213
Staphylococcus aureus [20] = assay: microbe, parasite or virus in culture; conditions: ATCC 33591
Staphylococcus aureus [21] = assay: Antimicrobial activity against Staphylococcus aureus ATCC 29213 by broth microdilution method; assay type: functional
[22] = Nakaseomyces glabratus, ATCC 90030

## O=Cc1c(O)cc(O)c(C(=O)/C=C/c2ccccc2)c1O
Candida albicans [1]
  IC50: 68.9 µM
Nakaseomyces glabratus [2]
  IC50: 10 µM and 35.2 µM
Nakaseomyces glabratus [3]
  MFC: 70.4 µM (≈ 20 µg/mL)
Pichia kudriavzevii [4]
  IC50: 34.1 µM
Cryptococcus neoformans [5]
  IC50: 24.5 µM
  MIC: 70.4 µM (≈ 20 µg/mL)
Cryptococcus neoformans [6]
  MFC: 70.4 µM (≈ 20 µg/mL)
[7]
  IC50: > 10 µM
[8]
  IC50: > 10 µM
[9]
  IC50: > 10 µM
[10]
  IC50: > 10 µM
[11]
  IC50: > 10 µM
[12]
  IC50 at 48 h: > 10 µM
[13]
  IC50 at 48 h: > 10 µM

## O=Cc1c(O)cc(O)c2c1O[C@H](c1ccccc1)CC2=O
Nakaseomyces glabratus [2]; [22]
  IC50: 7.4 µM
  MIC: 35.2 µM (≈ 10 µg/mL)
Pichia kudriavzevii [4]
  IC50: 29.9 µM
Cryptococcus neoformans [5]
  IC50: 44.4 µM
  MIC: 70.4 µM (≈ 20 µg/mL)
Cryptococcus neoformans [6]
  MFC: 70.4 µM (≈ 20 µg/mL)
[7]
  IC50: > 10 µM
[8]
  IC50: > 10 µM
[9]
  IC50: > 10 µM
[10]
  IC50: > 10 µM
[11]
  IC50: > 10 µM
[12]
  IC50 at 48 h: > 10 µM
[13]
  IC50 at 48 h: > 10 µM

## O=Cc1c(O)cc(O)c2c1O[C@@H](c1ccccc1)CC2=O
Nakaseomyces glabratus [2]; [22]
  IC50: 7.2 µM
  MIC: 35.2 µM (≈ 10 µg/mL)
Nakaseomyces glabratus [3]
  MFC: 70.4 µM (≈ 20 µg/mL)
Pichia kudriavzevii [4]
  IC50: 41.2 µM
Cryptococcus neoformans [5]
  IC50: 19.3 µM
[7]
  IC50: > 10 µM
[8]
  IC50: > 10 µM
[9]
  IC50: > 10 µM
[10]
  IC50: > 10 µM
[11]
  IC50: > 10 µM
[12]
  IC50 at 48 h: > 10 µM
[13]
  IC50 at 48 h: > 10 µM

## O=Cc1c(O)cc2c(c1O)C(=O)C[C@@H](c1ccccc1)O2
Nakaseomyces glabratus [2]; [22]
  IC50: 6.7 µM
  MIC: 35.2 µM (≈ 10 µg/mL)
Nakaseomyces glabratus [3]
  MFC: 70.4 µM (≈ 20 µg/mL)
Pichia kudriavzevii [4]
  IC50: 33.2 µM
Cryptococcus neoformans [5]
  IC50: 63.2 µM
  MIC: 70.4 µM (≈ 20 µg/mL)
[7]
  IC50: > 10 µM
[8]
  IC50: > 10 µM
[9]
  IC50: > 10 µM
[10]
  IC50: > 10 µM
[11]
  IC50: > 10 µM
[12]
  IC50 at 48 h: > 10 µM
[13]
  IC50 at 48 h: > 10 µM

## O=Cc1c(O)cc2oc(-c3ccccc3)cc(=O)c2c1O
Nakaseomyces glabratus [2]; [22]
  IC50: 10.8 µM
[7]
  IC50: > 10 µM
[8]
  IC50: > 10 µM
[9]
  IC50: > 10 µM
[10]
  IC50: > 10 µM
[11]
  IC50: > 10 µM
[12]
  IC50 at 48 h: > 10 µM
[13]
  IC50 at 48 h: > 10 µM

## COc1cccc2c1C(=O)c1c(O)c3c(c(O)c1C2=O)C[C@@](O)(C(=O)CO)C[C@@H]3O[C@H]1C[C@H](N)[C@H](O)[C@H](C)O1 [DOXORUBICIN]
[7]
  IC50: 1.5 µM
[8]
  IC50: 3.8 µM
[9]
  IC50: 3.6 µM
[10]
  IC50: 2.6 µM
[11]
  IC50: 4 µM
[12]
  IC50 at 48 h: > 10 µM
[13]
  IC50 at 48 h: 17 µM

## C[C@@H]1[C@H](O)[C@@H](C)/C=C/C=C/C=C/C=C/C=C/C=C/C=C/[C@H](O[C@@H]2O[C@H](C)[C@@H](O)[C@H](N)[C@@H]2O)C[C@@H]2O[C@](O)(C[C@@H](O)C[C@@H](O)[C@H](O)CC[C@@H](O)C[C@@H](O)CC(=O)O[C@H]1C)C[C@H](O)[C@H]2C(=O)O [AMPHOTERICIN B]
Nakaseomyces glabratus [2]; [22]
  IC50: 0.2 µM
  MIC: 0.7 µM (≈ 0.647 µg/mL)
Candida albicans [14]
  MFC: 0.7 µM (≈ 0.647 µg/mL)
Nakaseomyces glabratus [3]
  MFC: 0.7 µM (≈ 0.647 µg/mL)
Pichia kudriavzevii [4]
  IC50: 0.6 µM
  MIC: 1.3 µM (≈ 1.2 µg/mL)
Pichia kudriavzevii [15]
  MFC: 1.4 µM (≈ 1.29 µg/mL)
Aspergillus fumigatus [16]
  IC50: 1400 nM
  MIC: 2.7 µM (≈ 2.5 µg/mL)
Aspergillus fumigatus [17]
  MFC: 5.4 µM (≈ 4.99 µg/mL)
Cryptococcus neoformans [5]
  IC50: 0.2 µM
  MIC: 0.3 µM (≈ 0.277 µg/mL)
Cryptococcus neoformans [6]
  MFC: 0.3 µM (≈ 0.277 µg/mL)

## O=C(O)c1cn(C2CC2)c2cc(N3CCNCC3)c(F)cc2c1=O [CIPROFLOXACIN]
Staphylococcus aureus [18]
  IC50: 0.2 µM
Staphylococcus aureus [19]
  MBC: 1.5 µM (≈ 0.497 µg/mL)
Staphylococcus aureus [20]
  MBC: 3 µM (≈ 0.994 µg/mL)

## O=Cc1c(O)cc(O)c(C(=O)CCc2ccccc2)c1O
Nakaseomyces glabratus [2]; [22]
  IC50: 11.3 µM
  MIC: 69.9 µM (≈ 20 µg/mL)
Cryptococcus neoformans [5]
  IC50: 10.5 µM
  MIC: 17.4 µM (≈ 4.98 µg/mL)
Cryptococcus neoformans [6]
  MFC: 17.4 µM (≈ 4.98 µg/mL)
Staphylococcus aureus [21]
  IC50: 17.4 µM
Staphylococcus aureus [18]
  IC50: 36.6 µM
[7]
  IC50: > 10 µM
[8]
  IC50: > 10 µM
[9]
  IC50: > 10 µM
[10]
  IC50: > 10 µM
[11]
  IC50: > 10 µM
[12]
  IC50 at 48 h: > 10 µM
[13]
  IC50 at 48 h: > 10 µM

## O=C1CC(c2ccccc2)Oc2cc(O)cc(O)c21 (racemic)
Nakaseomyces glabratus [2]; [22]
  IC50: 42.9 µM
Pichia kudriavzevii [4]
  IC50: 65.5 µM
Cryptococcus neoformans [5]
  IC50: 28.8 µM
  MIC: 78.1 µM (≈ 20 µg/mL)
[7]
  IC50: > 10 µM
[8]
  IC50: > 10 µM
[9]
  IC50: > 10 µM
[10]
  IC50: > 10 µM
[11]
  IC50: > 10 µM
[12]
  IC50 at 48 h: > 10 µM
[13]
  IC50 at 48 h: > 10 µM

## O=Cc1c(O)cc2c(c1O)C(=O)C[C@H](c1ccccc1)O2
Nakaseomyces glabratus [2]; [22]
  IC50: 12.6 µM
  MIC: 70.4 µM (≈ 20 µg/mL)
Nakaseomyces glabratus [3]
  MFC: 70.4 µM (≈ 20 µg/mL)
Cryptococcus neoformans [5]
  IC50: 61.5 µM
[7]
  IC50: > 10 µM
[8]
  IC50: > 10 µM
[9]
  IC50: > 10 µM
[10]
  IC50: > 10 µM
[11]
  IC50: > 10 µM
[12]
  IC50 at 48 h: > 10 µM
[13]
  IC50 at 48 h: > 10 µM
